# Results pooled from the literature.
# Each line is one published result; the experiments were not run side by side.
# Read-out: cell growth or viability
Structure (SMILES),cell line,method,concentration,time,quantity,result
CNC(=O)COc1cc2cc(Nc3nc(N4CCC(C(=O)NCCCCCCCNC(=O)C[C@@H]5N=C(c6ccc(Cl)cc6)c6c(sc(C)c6C)-n6c(C)nnc65)CC4)ncc3Cl)cc(OC)c2n(C)c1=O,human Fibroblast,,,72 h,EC50,~0.47 µM
N#Cc1ccc(COC[C@H]2O[C@@H](n3c(NCc4ccc(Cl)c(Cl)c4)nc4c(N)ncnc43)[C@H](O)[C@@H]2O)cc1,HN-6,,,72 h,IC50,4.86 µM
CC(C)Nc1ccnc(Nc2cccc(-c3ccccc3)c2)n1,MV4-11,ATP luminescence,,72 h,EC50,3.98 µM
Cc1cc2c(cc1N1C(=O)c3cccc4c(CCCO)ccc(c34)C1=O)n(C)c(=O)n2C (racemic),769-P,resazurin,,,GI50,3.21 µM
C[C@H](Nc1ccnc(Nc2cccc(-c3cccnc3)c2)n1)C(=O)O,MV4-11,ATP luminescence,,72 h,EC50,> 8 µM
COC(=O)c1c(C)ncn1CC(c1c[nH]c2ccccc12)c1c[nH]c2ccccc12,human Fibroblast,MTS,20 µM,24 h,inhibition,12%
COC(C)(C)CCC[C@](C)(O)[C@H]1CC[C@]2(C)[C@@H]1[C@H](O)C[C@@H]1[C@@]3(C)CC[C@H](O)C(C)(C)[C@@H]3CC[C@]12C,BEAS-2B,MTT,,72 h,IC20,4.46 µM
CC[C@H](C)Nc1ccnc(Nc2cccc(-c3cccnc3)c2)n1,MV4-11,ATP luminescence,,72 h,EC50,0.065 µM
CC(C)=CCC[C@](C)(O)[C@H]1CC[C@]2(C)[C@@H]1[C@H](O)C[C@@H]1[C@@]3(C)CC[C@H](O[C@@H]4O[C@H](CO)[C@@H](O)[C@H](O)[C@H]4O[C@@H]4O[C@H](CO)[C@@H](O)[C@H](O)[C@H]4O)C(C)(C)[C@@H]3CC[C@]12C,BEAS-2B,MTT,,72 h,IC80,> 100 µM
CCOC(=O)c1c(C)ncn1CC(c1cn(C)c2ccc([N+](=O)[O-])cc12)c1cn(C)c2ccc([N+](=O)[O-])cc12,human Fibroblast,MTS,20 µM,24 h,inhibition,21.1%
COc1ccc(-c2ccc(-c3ccc(C(=N)N)nc3)s2)cc1Cl,LOX IMVI,SRB,,,GI50,1.87 µM
CCCNc1ccnc(Nc2cccc(-c3cccnc3)c2)n1,MV4-11,ATP luminescence,,72 h,EC50,0.138 µM
COc1ccc(-c2ccc(-c3ccc(C(=N)N)nc3)s2)cc1,MDA-MB-468,SRB,,,GI50,1.63 µM
CC(C)(CO)Cn1nc(-c2ccc3nc(OCC(F)(F)F)ccc3c2)c2c(N)ncnc21,CRL8155,,,,GI50,> 10 µM
CC(C)Nc1ccnc(Nc2cccc(-c3nccs3)c2)n1,MV4-11,ATP luminescence,,72 h,EC50,9.46 µM
CC1(C)C(=O)NC2=C1C(=O)C(=O)c1ccccc12,HN-6,,,72 h,IC50,> 20 µM
CC(C)Nc1ccnc(Nc2cccc(-c3ccncc3)c2)n1,MV4-11,ATP luminescence,,72 h,EC50,> 15 µM
COC(=O)c1c(C)ncn1CC(c1cn(C)c2ccccc12)c1cn(C)c2ccccc12,human Fibroblast,MTS,20 µM,24 h,inhibition,5.1%
